Data as given in ChEMBL document CHEMBL5346861, “Designing quinoline-isoniazid hybrids as potent anti-tubercular agents inhibiting mycolic acid biosynthesis” (Eur J Med Chem, 2022).
Converted amounts (≈) assume the structure as drawn. The source made the active and inactive calls. No cut-off for these calls is given here.

Experiments:
[1] = system: Mycobacterium tuberculosis; assay: Antimycobacterial activity against Mycobacterium tuberculosis mc2 6230 harbouring pMV261 plasmid overexpressing inhA assessed as inhibition of bacterial growth measured after 7 days by 7H9 broth based dilution method; assay type: functional; settings: mc2 6230, 168 h, time 7 day
[2] = system: Mycobacterium tuberculosis; assay: Antimycobacterial activity against Mycobacterium tuberculosis mc2 6230 harbouring pMV261 plasmid overexpressing inhA assessed as inhibition of bacterial growth measured after 7 days by 7H10 agar based dilution method; assay type: functional; settings: mc2 6230, 168 h, time 7 day
[3] = system: Mycobacterium tuberculosis; assay: Induction of resistance development in Mycobacterium tuberculosis mc2 6230 harbouring pMV261 plasmid overexpressing inhA assessed as fold increase in MIC measured after 7 days by 7H9 broth based dilution method; assay type: functional; settings: time 7 day
[4] = system: Mycobacterium tuberculosis; assay: Induction of resistance development in Mycobacterium tuberculosis mc2 6230 harbouring pMV261 plasmid overexpressing inhA assessed as fold increase in MIC measured after 7 days by 7H10 agar based dilution method; assay type: functional; settings: time 7 day
[5] = system: Mycobacterium tuberculosis; assay: Inhibition of mycolic acid biosynthesis in Mycobacterium tuberculosis mc2 6230 harbouring pMV261 plasmid overexpressing inhA assessed as decrease in alpha-mycolic acid at 1.25 ug/ml incubated for 15 mins followed by 14C-labeled acetate addition measured after 7 hrs by TLC analysis; assay type: functional, organism-based; settings: dose 1.25 µg/ml, time 435.0 min
Outline: (§1)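 mc²6230 carrying pMV261-inhA, treated for 15 hrs at 37 °C with agitation in 7H9/OADC/tyloxapol/pantothenate. Then labelled with 1 μCi/mL [¹⁴C]acetate for 7 hrs. Mycolic acid methyl esters extracted, 50,000 cpm resolved by TLC (hexane/ethyl acetate 19/1, 2 runs) and exposed overnight.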

[6] = system: Mycobacterium tuberculosis; assay: Inhibition of mycolic acid biosynthesis in Mycobacterium tuberculosis mc2 6230 harbouring pMV261 plasmid overexpressing inhA assessed as decrease in methoxy-mycolic acid at 1.25 ug/ml incubated for 15 mins followed by 14C-labeled acetate addition measured after 7 hrs by TLC analysis; assay type: functional, organism-based; settings: dose 1.25 µg/ml, time 435.0 min; outline: as §1
[7] = system: Mycobacterium tuberculosis; assay: Inhibition of mycolic acid biosynthesis in Mycobacterium tuberculosis mc2 6230 harbouring pMV261 plasmid overexpressing inhA assessed as decrease in keto-mycolic acid at 1.25 ug/ml incubated for 15 mins followed by 14C-labeled acetate addition measured after 7 hrs by TLC analysis; assay type: functional, organism-based; settings: dose 1.25 µg/ml, time 435.0 min; outline: as §1
[8] = system: Mycobacterium tuberculosis; assay: Induction of resistance development in Mycobacterium tuberculosis harbouring katG F594C mutant assessed as resistance frequency at 5 times of MIC by visual analysis; assay type: functional
[9] = system: Mycobacterium tuberculosis; assay: Induction of resistance development in Mycobacterium tuberculosis harbouring katG 186 del mutant assessed as resistance frequency at 20 times of MIC by visual analysis; assay type: functional
[10] = system: Mycobacterium tuberculosis; assay: Induction of resistance development in Mycobacterium tuberculosis harbouring katG amino acid change at stop codon mutant assessed as resistance frequency at 5 times of MIC by visual analysis; assay type: functional
[11] = system: Mycobacterium tuberculosis; assay: Induction of resistance development in Mycobacterium tuberculosis harbouring katG G495D mutant assessed as resistance frequency at 20 times of MIC by visual analysis; assay type: functional
[12] = system: Mycobacterium tuberculosis; assay: Induction of resistance development in Mycobacterium tuberculosis harbouring katG W161R mutant assessed as resistance frequency at 5 times of MIC by visual analysis; assay type: functional

## NNC(=O)c1ccncc1 [ISONIAZID]
[1]
  MIC: 1 µg/mL (≈ 7.29 µM)
[2]
  MIC: 1 µg/mL (≈ 7.29 µM)
[3]
  fold change (FC): 20
[4]
  fold change (FC): 20

## O=C(N/N=C/c1ccc(OCc2cn(-c3ccnc4cc(Cl)ccc34)nn2)cc1)c1ccncc1
[1]
  MIC: > 200 µg/mL
[2]
  MIC: 6.25 µg/mL (≈ 12.9 µM)
[3]
  fold change (FC): 25
[4]
  fold change (FC): 25

## O=C(N/N=C/c1ccccc1-n1cc(CN2CCN(c3ccnc4cc(Cl)ccc34)CC2)nn1)c1ccncc1
[1]
  MIC: 6.25 µg/mL (≈ 11.3 µM)
[2]
  MIC: 6.25 µg/mL (≈ 11.3 µM)
[3]
  fold change (FC): 25
[4]
  fold change (FC): 25
[5]
  inhibition: inactive
[6]
  inhibition: inactive
[7]
  inhibition: inactive
[8]
  Activity: 1.8 10^-6No_unit
[9]
  Activity: 7.1 10^-7No_unit

## O=C(N/N=C/c1ccc(OCc2cn(CCCNc3ccnc4cc(Cl)ccc34)nn2)cc1)c1ccncc1
[1]
  MIC: 12.5 µg/mL (≈ 23.1 µM)
[2]
  MIC: 6.25 µg/mL (≈ 11.6 µM)
[3]
  fold change (FC): 25
[4]
  fold change (FC): 25
[10]
  Activity: 1.52 10^-6No_unit
[11]
  Activity: 5 10^-7No_unit

## COc1cc(/C=N/NC(=O)c2ccncc2)ccc1OCc1cn(CCNc2ccnc3cc(Cl)ccc23)nn1
[1]
  MIC: 25 µg/mL (≈ 44.9 µM)
[2]
  MIC: 12.5 µg/mL (≈ 22.4 µM)
[3]
  fold change (FC): 25
[4]
  fold change (FC): 25

## COc1cc(/C=N/NC(=O)c2ccncc2)ccc1OCc1cn(-c2ccnc3cc(Cl)ccc23)nn1
[1]
  MIC: 50 µg/mL (≈ 97.3 µM)
[2]
  MIC: 12.5 µg/mL (≈ 24.3 µM)
[3]
  fold change (FC): 25
[4]
  fold change (FC): 25

## O=C(N/N=C/c1ccc(OCc2cn(CCNc3ccnc4cc(Cl)ccc34)nn2)cc1)c1ccncc1
[1]
  MIC: 12.5 µg/mL (≈ 23.7 µM)
[2]
  MIC: 6.25 µg/mL (≈ 11.9 µM)
[3]
  fold change (FC): 25
[4]
  fold change (FC): 25

## COc1cc(/C=N/NC(=O)c2ccncc2)ccc1OCc1cn(CCCNc2ccnc3cc(Cl)ccc23)nn1
[1]
  MIC: 25 µg/mL (≈ 43.8 µM)
[2]
  MIC: 6.25 µg/mL (≈ 10.9 µM)
[3]
  fold change (FC): 25
[4]
  fold change (FC): 25
[12]
  Activity: 1.16 10^-6No_unit
